STAT3 activator – activators of IL-6 induced STAT3 signaling; activation (% of control), % at 5.6 µM; 190,000 compounds, 0.91% hits; U3A cells, IL-6 STAT3-luciferase reporter, luminescence; 100% = signal with IL-6 EC80 alone;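 active means activation above the screen-wide mean of compound activation plus 3 SD, cut at about 130% in these data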;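 further: 0% = background luminescence of wells with medium and substrate only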
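Test system: STAT3-luciferase reporter U3A cells; Detection: reporter luminescence signal; Times: 1 h compound pre-exposure, 6 h IL-6 stimulation, 37 °C; Benchmarks: IL-6-only high control; Also added: IL-6 stimulus at 33 ng/mL final.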
STAT3 inh-1 – inhibitors of IL-6 induced STAT3 signaling; AID 862; U3A cells, IL-6 STAT3-luciferase reporter, luminescence; host cell line lacks STAT1; inhibition, % at 5.5 µM; 190,000 compounds, 0.89% hits;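 active means inhibition above the mean inhibition across all screened compounds plus 3 SD, cut at about 44% in these data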;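 further: 0% = DMSO only wells and 100% = 100 µM nifuroxazide control wells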
STAT1 blocker – reduces IFN-gamma driven STAT1 reporter signal | NIH 3T3 STAT1-luciferase reporter, luminescence | inhibition, % at 5.5 µM | 200,000 compounds, 0.35% hits | AID 920;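 active means inhibition above a set limit, the mean inhibition across all tested compounds plus 3 SD, cut at about 34% in these data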;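 further: 0% = IFN-gamma with DMSO and 100% = IFN-gamma with 300 µM nifuroxazide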
HSP90 inh – HSP90 refolding inhibition in rabbit reticulocyte lysate. 290,000 compounds, 0.91% hits. inhibition, % at 5.6 µM. luciferase refolding luminescence, 3 h. AID 1789;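 active means inhibition above the screen-wide mean plus 3 SD, computed separately per campaign, cut at about 16% in these data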;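 further: 0% = DMSO wells and 100% = 60 µM geldanamycin wells; inhibitors lower the luminescence because luciferase stays unfolded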
STAT3 inh-2 – STAT3 inhibition, confirmation assay | 1,200 compounds, 45% hits | inhibition, % at 5.7 µM | U3A cells, IL-6 STAT3 luciferase reporter, luminescence; cell line lacks STAT1 | shares compounds with STAT3 inh-1;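 active means inhibition above the hit cutoff computed for the primary STAT3 screen, cut at about 44% in these data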;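 further: 0% = IL-6 plus DMSO and 100% = IL-6 plus nifuroxazide control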
NFkB inh STAT3ct – inhibits NF-kappaB, counter-screen to STAT3 inhibitors | AID 1308 | 1,200 compounds, 36% hits | shares compounds with STAT3 inh-1 | inhibition, % at 5.7 µM | HEK293T NF-kB luciferase reporter, TNF-alpha induced;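 active means inhibition above the mean of solvent-only control wells plus 3 SD, cutoff set per campaign, cut at about 13% in these data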;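 further: 0% = TNF-alpha with DMSO and 100% = TNF-alpha with MG high control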
STAT1 inh 2 – inhibits STAT1, counter-screen to STAT3 inhibitors. shares compounds with STAT3 inh-1. NIH 3T3 STAT1-luciferase reporter, IFN-gamma induced, luminescence. inhibition, % at 5.7 µM. 1,200 compounds, 27% hits;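 active means inhibition above the mean plus 3 SD of solvent-only control wells, limit set per screening run, cut at about 16% in these data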;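 further: 0% = DMSO with IFN-gamma and 100% = nifuroxazide control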
* hit, by the source's call; x = not tested or not shown. In the library only some 2% were active in any assay of this set; here they are far more common.

SMILES	STAT3 activator	STAT3 inh-1	STAT1 blocker	HSP90 inh	STAT3 inh-2	NFkB inh STAT3ct	STAT1 inh 2
CSc1nc(O)c(N=Nc2ccc(F)cc2F)c(=O)[nH]1	x	x	x	15	x	x	x
CCOC(=O)c1ccc(NC(=O)CSc2nc3cccnc3n2C)cc1	59	54*	8	3	39	2	12
Cn1c(N=Nc2ccccc2)nc2ccccc21	58	51*	-34	42*	-14	-13	-120
Cc1cc(Cl)c(S(N)(=O)=O)cc1OCC(=O)NC1CCCCC1	x	x	x	5	x	x	x
Cc1ccc(OCCN2CCN(c3ncnc4sc(C)c(C)c34)CC2)cc1	35	79*	24	1	81*	26*	25*
CC(=O)Nc1ccc(S(=O)(=O)Nc2nc3ccccc3nc2Nc2cccc(O)c2)cc1	x	x	x	0	x	x	x
CC1=CC2=NC(=O)CC(C)(C(=O)N(CC(=O)NC3CCCC3)Cc3ccccc3)N2C=C1 (configuration not stated)	x	x	x	0	x	x	x
Cc1nn(C)c(C)c1CN(Cc1nc(CCC(C)C)no1)C(C)C	37	76*	32	-4	78*	27*	20*
O=S(=O)(c1ccccc1)N1CCC(O)(CSc2ccc(Cl)cc2)CC1	40	76*	11	-1	47*	17*	4
CC(=O)Nc1ccc(SCC(=O)c2cc(C)n(Cc3cccs3)c2C)cc1	25	95*	48*	3	x	x	x
CC(=O)c1cccc(N=c2scc(-c3ccc(S(=O)(=O)N4CCOCC4)cc3)n2CCO)c1	38	75*	24	3	77*	27*	25*
CSc1ccccc1NC(=O)Nc1cccc2ccccc12	x	x	x	8	x	x	x
Cc1cc(Cl)c(S(=O)(=O)N2CCCCCC2)cc1OCC(=O)NC1CCCCC1	32	82*	10	-3	83*	31*	16*
CCNC(=O)CC1C(=O)N(c2ccccc2)C(=O)N1CCOC (configuration not stated)	x	x	x	-1	x	x	x
O=C(Nc1ccc(Oc2ccccc2)cc1)c1cnc2n(c1=O)CCS2	40	78*	14	-1	73*	11	14
O=C(Nc1nc2c(s1)CCCC2)C1COc2ccccc2O1 (configuration not stated)	43	73*	20	51*	34	-8	-104
COc1cc(NC(=O)C(C)Oc2ccccc2)ccc1NC(=O)COc1ccccc1 (configuration not stated)	x	x	x	3	x	x	x
CCCc1nc(SCC(=O)Nc2nccs2)c2ccccc2n1	x	x	x	2	x	x	x
CSc1ccc(C2c3[nH]c4ccccc4c3CCN2C(=O)c2ccnn2C)cc1 (configuration not stated)	150*	-50	-40	1	x	x	x
Cc1cc(C(=O)CSc2nc3ccccc3c(=O)n2C)c(C)n1Cc1ccc2c(c1)OCO2	55	58*	21	5	76*	28*	25*
CC(=O)N(C)c1ccc(NC(=S)NCC(C)C)cc1	102	2	-6	3	x	x	x
Clc1ccc2nc(-c3ccc(Br)s3)cn2c1	51	58*	5	11	-31	-34	-140
COc1cc(N/N=C/c2ccc(N(C)C)cc2)ncn1	50	61*	33	16	8	0	-103
C#CCSc1nnnn1-c1ccc(OCC)cc1	x	x	x	2	x	x	x
O=C(Cn1nc(-c2ccc(Cl)cc2)c2ccccc2c1=O)NN1CCOCC1	x	x	x	-1	x	x	x
SMILES	STAT3 activator	STAT3 inh-1	STAT1 blocker	HSP90 inh	STAT3 inh-2	NFkB inh STAT3ct	STAT1 inh 2
CC(=O)CSc1nc2cc3c(cc2cc1C#N)OCCO3	36	78*	13	-2	28	1	-94
S=C(N/N=C/c1ccccc1Cl)Nc1cccc(Cl)c1Cl	x	x	x	4	x	x	x
O=C(Nc1nc(-c2cc3ccccc3o2)cs1)c1ccc(S(=O)(=O)N2CCCC2)cc1	53	58*	21	1	77*	25*	20*
CC(C(=O)Nc1ccc(S(N)(=O)=O)cc1)N1CCc2ccccc21 (configuration not stated)	103	-3	3	3	x	x	x
Cc1cccc(NC(=O)Nc2ccc(C)c(C)c2)n1	135*	-33	-31	3	x	x	x
Cc1ccc(NC(=O)CN2CCC(NC(=O)c3ccccc3F)CC2)cc1C	x	x	x	0	x	x	x
Clc1ccc(OCCN2CCN(c3ncnc4sccc34)CC2)cc1	30	89*	29	-1	88*	34*	23*
CC(=O)Oc1ccc(OC(C)=O)c2c1CC(C)=C(C)C2	x	x	x	7	x	x	x
Cc1cnc(C(=O)N2CCCC(N3CCN(c4cccc(C(F)(F)F)c4)CC3)C2)cn1 (configuration not stated)	x	x	x	-3	x	x	x
CCCCCCn1c2c(c(=N)c3c1CCC3)CCC2	36	81*	34	1	82*	35*	27*
Cc1ccc(N=C2C(=O)Nc3ccccc32)cc1C	x	x	x	-3	x	x	x
Cc1ccc(S(=O)(=O)N[C@@H](C)C(=O)N2CCC(C(=O)N[C@@H](Cc3ccccc3)C(=O)O)CC2)cc1	x	x	x	-3	x	x	x
CC(=O)c1c(C)[nH]c(C(=O)OCc2ccc(F)cc2Cl)c1C	64	48*	1	2	54*	2	6
CCOC(=O)C1CCCN(C(=O)c2cc3ccc(OC)cc3[nH]2)C1 (configuration not stated)	x	x	x	-1	x	x	x
CCOc1cccc(C(=O)Nc2nnc(-c3ccco3)s2)c1	61	47*	-27	5	7	-15	-61
CNS(=O)(=O)c1cccc(C(=O)OCC(=O)Nc2ccc(-c3nc4ccc(C)cc4s3)cc2)c1	46	68*	28	4	32	-13	-79
CCN(C1CCCCC1)S(=O)(=O)c1ccc(S(=O)(=O)NCc2ccncc2)cc1	51	62*	21	4	43	15*	25*
O=C(O)C(O)Cc1c[nH]c2ccccc12 (configuration not stated)	104	8	8	-1	x	x	x
Cc1ccc(/C=C/c2nnc(-c3cccs3)o2)cc1	52	64*	10	8	24	-9	-40
COc1ccc(-n2ncc3c2CC(C)(C)CC3NC(=O)C2=CC(=O)CC(C)(C)O2)cc1 (configuration not stated)	x	x	x	-4	x	x	x
Cc1cc(=O)nc2c3ccccc3n(CC(=O)NC3CCCCC3)n12	x	x	x	1	x	x	x
COC(=O)c1ccc(NC(=O)CSc2nc3cccnc3n2C)cc1	68	40	11	11	x	x	x
O=C(CSc1ncn[nH]1)N/N=C/c1ccc(C(F)(F)F)cc1	x	x	x	-6	x	x	x
COc1ccc2c3c(cccc13)C(=O)N(O)C2=O	113	-13	3	-1	x	x	x
O=C(Nc1ccc(Oc2ccccc2)cc1)C1CCN(c2c3c(nc4ncnn24)CCC3)CC1	61	52*	21	3	47*	-4	11

Source: PubChem
